# This is a sample that favours compounds with a hit; in the whole collection about 2.8% have one here.
# 14-3-3 Bad PPI: inhibitors of 14-3-3 zeta/Bad binding, primary screen, biochemical, TR-FRET, bovine 14-3-3 zeta | inhibition, % at 21.7 µM | 220,000 compounds, 0.71% hits | 14-3-3 protein zeta/delta (Bos taurus), P63103 | TR-FRET 14-3-3zeta/Dy647-pBad peptide displacement, 1 h;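 active means inhibition above about 70%, limit read from the data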;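 further: 0% = full 14-3-3 plus peptide FRET controls and 100% = background without 14-3-3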
# Wee1 degr inh: Wee1 degradation inhibitors, primary screen, cell-based, HeLa, Wee1K328M-luciferase, luminescence; HeLa Luc-Wee1K328M stability; 100% = proteasome inhibitor MG132 effect; reporter increase, % at 5 µM; 220,000 compounds, 1.2% hits;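 active means activation above the mean of all tested compounds plus 3 SD, set per screening run, cut at about 8.8% in these data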;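 further: cells exposed to compound for 20 h before luminescence read; 0% = DMSO alone and 100% = MG132 at 30 µM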
# NCF1 inh: p47phox/p22phox peptide binding inhibitors, primary screen, biochemical, uHTS, NADPH oxidase regulatory subunit. Neutrophil cytosol factor 1 (Homo sapiens), P14598. fluorescence polarization, 2 h. inhibition, % at 24.7 µM. 220,000 compounds, 0.53% hits;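 further: 0% = p47phox with labelled peptide and 100% = labelled peptide alone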
# Target sequence (P14598 whole entry, looked up): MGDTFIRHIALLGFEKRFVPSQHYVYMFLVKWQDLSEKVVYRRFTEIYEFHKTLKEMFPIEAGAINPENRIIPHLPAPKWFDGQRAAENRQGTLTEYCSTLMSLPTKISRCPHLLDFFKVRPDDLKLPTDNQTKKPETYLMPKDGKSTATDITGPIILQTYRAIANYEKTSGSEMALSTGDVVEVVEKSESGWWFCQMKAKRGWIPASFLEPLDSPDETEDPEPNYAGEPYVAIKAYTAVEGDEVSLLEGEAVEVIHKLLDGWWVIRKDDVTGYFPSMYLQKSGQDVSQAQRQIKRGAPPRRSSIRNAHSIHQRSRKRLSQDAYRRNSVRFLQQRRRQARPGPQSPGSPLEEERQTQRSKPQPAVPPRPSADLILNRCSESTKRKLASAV
# eIF4E 4G PPI: eIF4E–eIF4G protein interaction inhibitors, primary screen, biochemical, uHTS, TR-FRET, eIF4GI fragment; inhibition, % at 21.7 µM; TR-FRET eIF4E-eIF4GI(517-606) binding, 2 h; 220,000 compounds, 0.37% hits;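 further: 0% = full FRET control wells and 100% = background wells lacking eIF4GI fragment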
# RBBP9 inhibitor: human RBBP9 inhibitors, primary screen, biochemical, fluorescence polarization, FP-Rh probe, HTS; inhibition, % at 7.94 µM; recombinant RBBP9; AID 1515, 2009; Serine hydrolase RBBP9 (Homo sapiens), O75884; 220,000 compounds, 0.2% hits;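 active means inhibition above the campaign mean of all tested compounds plus 3 SD, cut at about 14% in these data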;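 further: plate controls were DMSO wells with RBBP9 for no effect and wells lacking RBBP9 protein for full effect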
# Target sequence (O75884 whole entry, looked up): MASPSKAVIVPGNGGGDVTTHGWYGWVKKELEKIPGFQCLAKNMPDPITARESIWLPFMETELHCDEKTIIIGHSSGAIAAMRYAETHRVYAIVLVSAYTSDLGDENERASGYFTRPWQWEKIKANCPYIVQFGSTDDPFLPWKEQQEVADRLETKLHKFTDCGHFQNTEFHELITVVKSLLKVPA
#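 System: RBBP9 protein / Quantity: 2.5 µM RBBP9 dispensing solution, before mixing / Also added: Serine-hydrolase probe FP-Rh, 375 nM pre-mixing / Dosing: 7.94 µM single dose, 0.794% DMSO / Timing: enzyme-compound preincubation 30 min, then probe labeling 45 min, 25 °C / Signal: FP readout at 525/598 nm / Controls: DMSO-treated enzyme wells and wells lacking RBBP9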
# Active calls of the source: *; / = no result shown; [ ] = dose if it differs, or a comment.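 How the source made its calls, unless noted: active means inhibition above about 30% (limit read from the data); inactive means the rest.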
SMILES,14-3-3 Bad PPI,Wee1 degr inh,NCF1 inh,eIF4E 4G PPI,RBBP9 inhibitor
COc1ccc(-n2cccc2/C=C2\C(=N)N3N=C(C(C)C)SC3=NC2=O)cc1,-2.0,-0.8,-18.0,4.0,-9.2
CC(=O)Nc1ccc(Cc2ccc3[nH]c(=O)cc(C)c3c2)cc1,0.4,3.6,3.8,-1.8,5.4
COC(=O)C1=C2SCC(=O)N2C(N)=C(C#N)C1,-3.9,11.8*,-11.3,-1.3,0.1
CN1c2ccccc2Oc2nnc(Cl)cc21,-8.0,0.7,-8.6,5.0,-5.5
C/C=C/c1ccc(OCCCCOc2c(OC)cccc2OC)c(OC)c1,-19.9,14.7*,-19.1,-1.3,-2.3
Cc1csc(SCC(=O)Nc2ccccc2[N+](=O)[O-])n1,-4.5,-0.6,-13.6,0.7,-4.5
O=C(Nc1nnc(C2=COCCO2)o1)c1ccc(Cl)cc1,2.5,-1.5,-11.9,6.2,-8.2
Cc1ccc(CN2CCN(Cc3nc4c(s3)CCCC4)CC2CCO)cc1 (stereo unspecified),-6.8,-1.8,-7.4,2.3,-9.4
Cc1ccc(C(=O)N2CCCC2)cc1Br,/,0.9,92.2*,/,-0.2
C#CCSc1nc(N)c2c(n1)OC(N)=C(C#N)C2c1cccnc1 (stereo unspecified),-1.8,0.9,-5.7,-5.0,-5.0
CC(C)Cc1nnc(NC(=O)c2cc(-c3ccncc3)nc3ccccc23)s1,0.4,9.2*,-5.4,2.2,-9.9
CCN(CC)CCOC(=O)c1ccc(N/C=C(/C#N)c2nc(-c3ccc(OC)cc3)cs2)cc1,-23.6,-3.2,14.5,-50.7,-5.3
Cc1ccc(-c2cn3cccc(C)c3n2)cc1,-8.9,9.8*,-4.3,2.5,-9.2
CCOC(=O)CSc1ncnc2c1cnn2-c1ccc(Cl)cc1,85.3*,-2.3,-2.0,0.0,-10.9
Cc1cc(C)cc(NC(=O)N2CCCC2C(=O)NCc2ccco2)c1 (stereo unspecified),1.6,3.7,-5.5,-0.5,-8.8
Cc1ccc(C(=O)Nc2ccc(N3CCCC3)cc2)c(C)c1,0.1,2.0,-18.9,9.9,-6.0
Cc1ccc2c(c1)C1C=CCC1C(C(=O)O)N2 (stereo unspecified),85.9*[fluorescence artefact?],3.1,5.9,65.3*[fluorescence artefact?],-1.3
Cn1nc(C(F)(F)F)c(C(=O)Nc2cccc(Cl)c2)c1Cl,-1.7,-1.1,-4.9,-4.0,-9.4
Cc1ccn2c(NC(=O)c3ccccc3)c(-c3cccs3)nc2c1,70.4*[fluorescence artefact?],-1.4,-34.2,4.6,-1.8
COc1ccc(C2C(C#N)=C(N)Oc3c2sc2nc(C)cc(C)c32)cc1 (stereo unspecified),8.8,10.4*,-7.8,-8.8,-12.4
C/C(CC(=O)NC1CCCC1)=N\NC(=O)C1CCCCC1,97.0*,3.7,8.3,-0.1,-2.4
N#CCN1CCN(CC(=O)Nc2ccc(OCc3ccccc3)cc2)CC1,2.1,-2.0,-1.6,0.1,-8.7
CN1CCN(CC(=O)Nc2ccc(OCc3ccccc3)cc2)CC1,86.9*,1.0,-1.1,-6.3,6.5
O=C(c1ccc(C(=O)N2CCCCCC2)cc1)N1CCCCCC1,-8.4,-1.5,-8.7,-0.9,1.8
CCSc1nnc(NS(=O)(=O)c2ccc(OC)cc2)s1,-5.3,0.6,-2.8,-1.1,6.7
SMILES,14-3-3 Bad PPI,Wee1 degr inh,NCF1 inh,eIF4E 4G PPI,RBBP9 inhibitor
Clc1nssc1=Nc1ccccc1,25.6,-0.7,6.6,50.6*,0.7
COc1ccc(Cl)cc1S(=O)(=O)N1CCCC1=O,0.2,10.0*,-11.5,-0.6,-0.9
Cc1cc(C)c2c(N)c(C(=O)c3ccc(Cl)c(Cl)c3)sc2n1,82.5*,-1.2,14.4,16.1,-4.7
Cc1nc2c(sc3nc4c(cc32)COC(C)(C)C4)c(=O)n1CC(=O)NCc1ccco1,2.0,9.3*,0.9,2.3,-9.5
C=CCNC(=O)/C(C#N)=C/c1ccccc1Cl,-7.5,-1.1,1.4,-0.6,-0.5
COC(=O)c1ccc(Cl)cc1N(Cc1c(F)cccc1Cl)S(C)(=O)=O,-0.7,-0.7,-1.4,1.0,-5.3
COCCn1nnnc1C(c1ccc(OC)cc1)N1CCN(c2ccccc2F)CC1 (stereo unspecified),44.0,2.9,-7.3,2.6,-2.6
N#C/C(=C\Nc1ccc2cn[nH]c2c1)c1nc(-c2ccc(Cl)cc2)cs1,91.2*,1.0,-145.3,23.0,-0.6
CC(=O)Nc1ccc(S(=O)(=O)N2CCN(Cc3ccccn3)CC2)cc1,70.9*,-0.8,-5.3,5.7,2.7
O=C(NCC(c1cccs1)N1CCOCC1)c1ccco1 (stereo unspecified),-4.7,1.3,-12.7,4.3,1.2
O=C(CSc1nnc(NC(=O)Cc2ccc(F)cc2)s1)NCc1ccco1,0.5,10.0*,0.1,0.9,3.7
CC(C)c1ccc(NC(=O)NN2CCOCC2)cc1,10.2,4.0,-10.5,1.4,-2.9
CCSc1nc(O)cc(=O)[nH]1,-4.2,10.6*,-5.2,-4.2,-3.0
CN1C(=S)N(c2cccnc2)C(=O)/C1=C\c1ccc(N(C)C)cc1,79.3*,1.0,85.8*,16.9,-9.6
C/C(=N/NC(=O)C1COc2ccccc2O1)c1ccc(Br)s1 (stereo unspecified),0.6,0.6,-2.5,97.9*,-0.1
CCOC(=O)/C(C#N)=C/c1ccc(OC(=O)c2ccccn2)cc1,81.4*[fluorescence artefact?],-2.8,8.5,30.7*,-8.2
CCCC(=O)N1CCN(S(=O)(=O)c2cc(Cl)ccc2OC)CC1,5.3,0.9,0.0,1.5,-4.3
CC(C)(C)c1ccc(OCC(=O)N/N=C/c2ccsc2)cc1,4.4,9.2*,-6.6,-4.2,-6.8
O=C(Cn1cc(SCc2cccc(Cl)c2)c2ccccc21)N1CCOCC1,-0.7,10.6*,-19.5,5.2,-10.7
CN(C)CCCNS(=O)(=O)c1cc(Cl)ccc1Cl,-1.5,0.5,-7.1,6.4,-2.2
CC1=[N+](C)c2c(ccc3cccnc23)C1(C)C,-3.4,2.8,-96.2,5.8,-42.2
CCN1C(=O)/C(=C/c2ccc(OC)c(OC)c2)N=C1SCC(=O)NCc1ccco1,3.2,-1.7,-10.6,0.7,1.8
S=C(NC1CCCCC1)NC1CC2C=CC1C2 (stereo unspecified),-1.4,9.2*,-16.4,-8.4,-0.2
